In paper PMC12796350 (Scientific Reports, 2025):
Where two headings read alike, the source gives them in different places.

Legend:
SW620 cells = assay: Apoptosis, Annexin V-FITC/7-AAD flow cytometry, SW620; type: cell-based, human; conditions: SW620, 4 µM, 4 h
Outline: (§1)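 Human HTB-140, A549, HeLa, SW620 or HaCaT cells were grown in DMEM with 2% FBS at 1 × 10^4 cells per well and preincubated 72 h with test compound. Camptothecin, 4 µM for 4 h, served as the positive control. Cells were dual-stained with Annexin V-FITC and 7-AAD, and 10,000 cells were analysed by flow cytometry. Annexin+/7-AAD− cells counted as early apoptotic; Annexin+/7-AAD+ as late apoptotic or necrotic.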

HaCaT cells [1] = assay: Apoptosis, Annexin V-FITC/7-AAD flow cytometry, HaCaT; type: cell-based, human; conditions: 4 µM, 4 h
Outline: as §1

HTB-140 cells [2] = assay: Apoptosis, Annexin V-FITC/7-AAD flow cytometry, HTB-140; type: cell-based, human
Outline: as §1

A549 cells = assay: Apoptosis, Annexin V-FITC/7-AAD flow cytometry, A549; type: cell-based, human; conditions: for cells in late apoptosis or necrosis: A549, IC50 concentration, 72 h
Outline: as §1

HeLa cells = assay: Apoptosis, Annexin V-FITC/7-AAD flow cytometry, HeLa; type: cell-based, human; conditions: 4 µM, 4 h
Outline: as §1

[3] = system: SW620 (human colorectal cancer) cells; assay: MTT cytotoxicity assay, SW620; type: cell-based; conditions: for SI SW620 (Selectivity Index): SI = IC50 for normal cell line (HaCaT)/IC50 cancer cell line
Outline: (§2)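 Cells were seeded in 96-well plates at 1 × 10^4 per well in DMEM with 2% FBS and exposed 72 h to a range of test-compound concentrations. MTT (0.5 mg/mL) was added for 4 h, and formazan was dissolved in 0.04 M HCl/isopropanol. A570 was read relative to untreated control. […] SI = IC50 in HaCaT keratinocytes / IC50 in the cancer line. Mean SD.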

[4] = system: A549 (human lung adenocarcinoma) cells; assay: MTT cytotoxicity assay, A549; type: cell-based; conditions: for IC50: read-out: IC50 A549; for SI A549 (Selectivity Index): SI = IC50 for normal cell line (HaCaT)/IC50 cancer cell line
Outline: as §2

[5] = system: HeLa (human cervical cancer) cells; assay: MTT cytotoxicity assay, HeLa; type: cell-based; conditions: for IC50: 72 h, read-out: IC50 HeLa; for SI HeLa (Selectivity Index): SI = IC50 for normal cell line (HaCaT)/IC50 cancer cell line
Outline: as §2

[6] = system: HTB-140 (human melanoma) cells; assay: MTT cytotoxicity assay, HTB-140; type: cell-based; conditions: for IC50: 72 h, read-out: IC50 HTB-140; for SI HTB-140 (Selectivity Index): SI = IC50 for normal cell line (HaCaT)/IC50 cancer cell line
Outline: as §2

[7] = system: HaCaT (immortalized human keratinocytes); assay: MTT cytotoxicity assay, HaCaT normal cells; type: cell-based; conditions: 72 h, read-out: IC50 HaCaT (normal cells)
HaCaT cells [8] = assay: LDH release assay, HaCaT; type: cell-based, human; conditions: 25 µM, 72 h
HTB-140 cells [9] = assay: LDH release assay, HTB-140; type: cell-based, human; conditions: 25 µM, 72 h
[10] = system: interleukin-6 (IL-6) release, A549 cells; assay: IL-6 level by ELISA, A549; type: cell-based, human; conditions: A549, IC50 dose, 72 h
Outline: (§3)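 Cells were seeded at 1 × 10^4 per well in DMEM with 2% FBS and exposed to test compound for 72 h. IL-6 in the culture supernatant was measured with a commercial ELISA kit and compared with untreated control. Data are mean ± SD from three independent experiments, each run in triplicate, compared by Student's t-test.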

[11] = system: interleukin-6 (IL-6) release, HTB-140 cells; assay: IL-6 level by ELISA, HTB-140; type: cell-based, human; conditions: HTB-140, IC50 dose, 72 h
Outline: as §3

[12] = system: interleukin-6 (IL-6) release, SW620 cells; assay: IL-6 level by ELISA, SW620; type: cell-based, human; conditions: SW620, IC50 dose, 72 h
Outline: as §3

[13] = system: interleukin-6 (IL-6) release, HeLa cells; assay: IL-6 level by ELISA, HeLa; type: cell-based, human; conditions: IC50 dose, 72 h
Outline: as §3

[14] = Homo sapiens, SW-620, 72 h, read-out: IC50 SW620, MTT, 72 h, mean SD
[15] = HTB-140, IC50 concentration, 72 h
[16] = read-out: IC50 SW620, MTT, 72 h, mean SD

CC[C@@]1(O)C(=O)OCc2c1cc1n(c2=O)Cc2cc3ccccc3nc2-1 [camptothecin]
apoptosis induction (positive control) (SW620 cells): induced apoptosis | apoptosis induction (positive control) (HaCaT cells [1]): induced apoptosis | apoptosis induction (positive control) (HTB-140 cells [2]; HTB-140, 4 µM, 4 h): induced apoptosis | apoptosis induction (positive control) (A549 cells; A549, 4 µM, 4 h): induced apoptosis | apoptosis induction (positive control) (HeLa cells): induced apoptosis

COc1cccc2c1C(=O)c1c(O)c3c(c(O)c1C2=O)C[C@@](O)(C(=O)CO)C[C@@H]3O[C@H]1C[C@H](N)[C@H](O)[C@H](C)O1 [Ref 2, doxorubicin, reference compound]
IC50 [3, 14]: 0.7 ± 0.16 µM | IC50 ([4]; Homo sapiens, A549, 72 h): 0.9 ± 0.19 µM | IC50 ([5]; Homo sapiens, HeLa): 0.6 ± 0.14 µM | IC50 ([6]; Homo sapiens): 0.5 ± 0.21 µM

CCc1cc(=O)c2c(OCC(O)CN3CCOCC3)c3ccoc3c(OC)c2o1 (stereo not shown) [Compound 9, 7-ethyl-9-methoxy-4-[2-hydroxy-3-(morpholin-4-yl)propoxy]-5H-furo[3,2-g][1] benzopyran-5-one]
IC50 [3, 14]: 21.9 ± 4.3 µM | SI SW620 (Selectivity Index) [3]: 2.45 | IC50 ([4]; Homo sapiens, A549, 72 h): 37.6 ± 7.3 µM | SI A549 (Selectivity Index) [4]: 1.43 | IC50 ([5]; Homo sapiens, HeLa): 29.5 ± 4.6 µM | SI HeLa (Selectivity Index) [5]: 1.82 | IC50 ([6]; Homo sapiens): 23.4 ± 2.6 µM | SI HTB-140 (Selectivity Index) [6]: 2.29 | IC50 ([7]; Homo sapiens, HaCaT): 53.6 ± 7.3 µM

CCc1cc(=O)c2c(OCC(O)CN3CCC(C)CC3)c3ccoc3c(OC)c2o1 (stereo not shown) [Compound 5, 7-ethyl-9-methoxy-4-[2-hydroxy-3-(4-methylpiperidin-1-yl)propoxy]-5H-furo[3,2-g][1]benzopyran-5-one]
IC50 [3, 14]: 26.3 ± 3.3 µM | SI SW620 (Selectivity Index) [3]: 1.67 | IC50 ([4]; Homo sapiens, A549, 72 h): 43.8 ± 8.3 µM | SI A549 (Selectivity Index) [4]: 1.00 | IC50 ([5]; Homo sapiens, HeLa): 32.6 ± 3.7 µM | SI HeLa (Selectivity Index) [5]: 1.34 | IC50 ([6]; Homo sapiens): 29.4 ± 4.9 µM | SI HTB-140 (Selectivity Index) [6]: 1.49 | IC50 ([7]; Homo sapiens, HaCaT): 43.8 ± 8.3 µM

CCc1cc(=O)c2c(O)c3ccoc3c(OC)c2o1 [Compound 2, 7-ethyl-4-hydroxy-9-methoxy-5H-furo[3,2-g][1]benzopyran-5-one]
LDH release (HaCaT cells [8]): 13.5% | IC50 [3, 14]: 17.4 ± 3.5 µM | SI SW620 (Selectivity Index) [3]: 2.67 | LDH release (HTB-140 cells [9]): 30.4% | IC50 ([4]; Homo sapiens, A549, 72 h): 36.5 ± 6.5 µM | SI A549 (Selectivity Index) [4]: 1.27 | IL-6 release effect vs control [10]: 38% | cells in early apoptosis (HTB-140 cells [2]; [15]): 19.5% | cells in late apoptosis or necrosis (HTB-140 cells [2]; [15]): 20.8% | cells in late apoptosis or necrosis (A549 cells): 63.2% | IC50 ([5]; Homo sapiens, HeLa): 29.2 ± 3.9 µM | SI HeLa (Selectivity Index) [5]: 1.59 | IC50 ([6]; Homo sapiens): 29.4 ± 3.4 µM | SI HTB-140 (Selectivity Index) [6]: 1.58 | IC50 ([7]; Homo sapiens, HaCaT): 46.5 ± 8.5 µM

CCc1cc(=O)c2c(O)c3ccoc3c(O)c2o1 [Compound 1, 7-ethyl-4,9-dihydroxy-5 H-furo[3,2-g][1]benzopyran-5-one]
IC50 [3, 14]: 21.1 ± 4.4 µM | SI SW620 (Selectivity Index) [3]: 2.36 | IC50 ([4]; Homo sapiens, A549, 72 h): 39.8 ± 7.9 µM | SI A549 (Selectivity Index) [4]: 1.25 | IC50 ([5]; Homo sapiens, HeLa): 41.5 ± 4.6 µM | SI HeLa (Selectivity Index) [5]: 1.20 | IC50 ([6]; Homo sapiens): 30.4 ± 8.7 µM | SI HTB-140 (Selectivity Index) [6]: 1.64 | IC50 ([7]; Homo sapiens, HaCaT): 49.8 ± 7.9 µM

CCc1cc(=O)c2c(OCC(O)CN3CCCCC3)c3ccoc3c(OC)c2o1 (stereo not shown) [Compound 7, 7-ethyl-9-methoxy-4-[2-hydroxy-3-(piperidin-1-yl)propoxy]-5H-furo[3,2-g][1] benzopyran-5-one]
IC50 [3, 14]: 28.6 ± 5.5 µM | SI SW620 (Selectivity Index) [3]: 1.81 | IC50 ([4]; Homo sapiens, A549, 72 h): 35.2 ± 6.3 µM | SI A549 (Selectivity Index) [4]: 1.47 | IC50 ([5]; Homo sapiens, HeLa): 32.3 ± 3.8 µM | SI HeLa (Selectivity Index) [5]: 1.61 | IC50 ([6]; Homo sapiens): 32.5 ± 4.1 µM | SI HTB-140 (Selectivity Index) [6]: 1.60 | IC50 ([7]; Homo sapiens, HaCaT): 51.9 ± 6.3 µM

N.N.[Cl][Pt][Cl] [Ref 1, cisplatin, reference compound]
IC50 [3, 16]: 1.9 ± 0.9 µM | IC50 ([4]; MTT, 72 h, mean SD): 2.7 ± 1.1 µM | IC50 ([5]; MTT, mean SD): 1.8 ± 0.74 µM | IC50 ([6]; MTT, mean SD): 1.4 ± 0.69 µM | IC50 ([7]; MTT, mean SD): 2.8 ± 1.1 µM

CCc1cc(=O)c2c(OCC(O)CNC(C)C)c3ccoc3c(OC)c2o1 (stereo not shown) [Compound 4, 7-ethyl-9-methoxy-4-{2-hydroxy-3-[(propan-2-yl)amino]propoxy}-5H-furo[3,2-g][1]benzopyran-5-one]
IC50 [3, 14]: 11.4 to 11.5 µM | SI SW620 (Selectivity Index) [3]: 3.68 | IC50 [3, 16]: 11.5 ± 6.6 µM | IC50 ([4]; Homo sapiens, A549, 72 h): 32.3 ± 7.9 µM | SI A549 (Selectivity Index) [4]: 1.31 | reduction of IL-6 release vs control [11]: strongest effect | reduction of IL-6 secretion vs control [12]: around 50% | cells in late apoptosis or necrosis (A549 cells): 55.6% | IC50 ([5]; Homo sapiens, HeLa): 27.4 ± 6.5 µM | SI HeLa (Selectivity Index) [5]: 1.54 | IC50 ([6]; Homo sapiens): 18.2 ± 3.6 µM | SI HTB-140 (Selectivity Index) [6]: 2.32 | IC50 ([7]; Homo sapiens, HaCaT): 42.3 ± 7.9 µM

CCc1cc(=O)c2c(OCC(O)CN(CC)CC)c3ccoc3c(OC)c2o1 (stereo not shown) [Compound 3, 7-ethyl-9-methoxy-4-[3-(diethylamino)-2-hydroxypropoxy]-5H-furo[3,2-g][1] benzopyran-5-one]
inhibition of IL-6 release vs control [13]: 48% | IC50 [3, 14]: 12.7 ± 5.1 µM | SI SW620 (Selectivity Index) [3]: 3.41 | IC50 ([4]; Homo sapiens, A549, 72 h): 33.6 ± 4.1 µM | SI A549 (Selectivity Index) [4]: 1.29 | IC50 ([5]; Homo sapiens, HeLa): 34.2 ± 4.9 µM | SI HeLa (Selectivity Index) [5]: 1.27 | IC50 ([6]; Homo sapiens): 30.1 ± 4.7 µM | SI HTB-140 (Selectivity Index) [6]: 1.44 | IC50 ([7]; Homo sapiens, HaCaT): 43.3 ± 9.1 µM

CCc1cc(=O)c2c(OCC(O)CNC(C)(C)C)c3ccoc3c(OC)c2o1 (stereo not shown) [Compound 8, 7-ethyl-9-methoxy-4-[3-(tert-butylamino)-2-hydroxypropoxy]-5H-furo[3,2-g][1] benzopyran-5-one]
IC50 [3, 14]: 26.3 ± 4.3 µM | SI SW620 (Selectivity Index) [3]: 1.75 | IC50 ([4]; Homo sapiens, A549, 72 h): 38.4 ± 7.3 µM | SI A549 (Selectivity Index) [4]: 1.20 | IC50 ([5]; Homo sapiens, HeLa): 33.4 ± 4.6 µM | SI HeLa (Selectivity Index) [5]: 1.38 | IC50 ([6]; Homo sapiens): 31.3 ± 2.6 µM | SI HTB-140 (Selectivity Index) [6]: 1.47 | IC50 ([7]; Homo sapiens, HaCaT): 46.1 ± 7.3 µM
